Laboratory results from ChEMBL document CHEMBL1629417, “Benzophenones and biflavonoids from Rheedia edulis” (J Nat Prod, 2010).

Experiments:
[1] = test system: Radical scavenging activity; experiment: Antioxidant activity assessed as DPPH radical scavenging activity; type: functional
Method in brief: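 Follows a previously described method. Trolox and gallic acid serve as reference antioxidants. Scavenging is expressed as percent inhibition of DPPH relative to DMSO-treated controls, and IC50 values are derived from it.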

[2] = Antioxidant activity assessed as ABTS radical scavenging activity; type: functional
Method in brief: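 Based on the Re et al. ABTS radical cation decolorization method, with modifications. Trolox and gallic acid serve as reference antioxidants. Percent inhibition of ABTS is calculated as in the DPPH assay, relative to DMSO-treated controls, and IC50 values are derived from it.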

SMILES	IC50 [1]	IC50 [2]
O=C(O)c1cc(O)c(O)c(O)c1 [GALLIC ACID]	33.9 µM	19.8 µM
CC(C)=CC[C@H]1C[C@]2(CC=C(C)C)C(=O)[C@@](CC=C(C)C)(C(=O)C(C(=O)c3ccccc3)=C2O)C1(C)C [6-EPI-CLUSIANONE]	766 µM	287 µM
Cc1c(C)c2c(c(C)c1O)CCC(C)(C(=O)O)O2 (stereo unspecified) [TROLOX]	70.8 µM	48.4 µM
